# This is a sample that favours compounds with a hit; in the whole collection about 4% have one here.
# DAGLB inh – diacylglycerol lipase beta (human) inhibition. hit rate 0.059% among 340,000. HEK293T DAGLB membrane lysate, EnzChek fluorogenic substrate. inhibition, % at 5.17 µM. Q8NCG7; in the data active = inhibition above about 34%;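 also: 0% = enzyme with vehicle and 100% = wells lacking enzyme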
# Target sequence (Q8NCG7 whole entry, looked up): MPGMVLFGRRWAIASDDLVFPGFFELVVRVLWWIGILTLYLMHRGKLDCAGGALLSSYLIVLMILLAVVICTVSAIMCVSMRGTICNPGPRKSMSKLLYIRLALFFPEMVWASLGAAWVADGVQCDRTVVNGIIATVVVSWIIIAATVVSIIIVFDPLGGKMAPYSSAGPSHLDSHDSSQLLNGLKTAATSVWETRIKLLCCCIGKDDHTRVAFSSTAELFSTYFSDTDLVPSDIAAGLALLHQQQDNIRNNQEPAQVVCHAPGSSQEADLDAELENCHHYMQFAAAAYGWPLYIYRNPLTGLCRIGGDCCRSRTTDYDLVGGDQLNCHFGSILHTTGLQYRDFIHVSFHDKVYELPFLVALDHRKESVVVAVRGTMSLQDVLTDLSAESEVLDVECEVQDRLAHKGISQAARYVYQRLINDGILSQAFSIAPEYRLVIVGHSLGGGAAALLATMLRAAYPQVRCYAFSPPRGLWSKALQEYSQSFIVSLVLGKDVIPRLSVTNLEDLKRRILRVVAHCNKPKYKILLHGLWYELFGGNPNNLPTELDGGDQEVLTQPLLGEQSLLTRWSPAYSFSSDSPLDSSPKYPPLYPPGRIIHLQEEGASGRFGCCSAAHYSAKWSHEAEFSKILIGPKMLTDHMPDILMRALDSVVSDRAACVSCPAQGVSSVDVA
# MPTP inh – inhibitors of mitochondrial permeability transition pore | inhibition, % at 10 µM | isolated mouse mitochondria, Ca2+ swelling absorbance, 30 min | hit rate 1.4% among 360,000 | AID 602449;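 active = inhibition of 50% or more, scaled per plate between neutral and stimulator controls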;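 also: 0% = DMSO wells given calcium and 100% = 1 mM EGTA wells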
# TAAR1 ag – human TAAR1 agonism; Q96RJ0; CHO RD-HGA16 TAAR1, Fluo-8 calcium fluorescence; vehicle wells 0%, saturating PEA agonist 100%; activation, % at 3 µM; hit rate 0.99% among 360,000; AID 624467;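 active = activation above the mean activation of all test compounds in the run plus 3 SD, cut at about 38% in these data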
#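 Assay system: CHO-derived RD-HGA16 cells with stable Gα16 and human TAAR1; timing: 17-24 h seeding, 75 min 37 °C dye, 30 min RT; read-out: % activation from peak over basal fluorescence ratio, DMSO-to-PEA scaled; measured by: kinetic Fluo-8 calcium fluorescence; benchmarks: low control DMSO, high control PEA (EC100); doses: 3 µM single concentration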
# TAAR1 antagonist – human TAAR1 antagonism; hit rate 1.5% among 360,000; Q96RJ0; inhibition, % at 3 µM; CHO RD-HGA16 TAAR1, Fluo-8 calcium fluorescence, antagonist; AID 624466;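 active = inhibition above a per-plate cutoff, the mean inhibition of test compounds on that plate plus 3 SD, cut at about 49% in these data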;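 also: 0% = DMSO plus EC80 beta-PEA response and 100% = DMSO alone without agonist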
#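 System: CHO RD-HGA16 cells bearing hTAAR1. Reagent: EC80 β-phenethylamine stimulus. Schedule: seeding 17-24 h prior, 75-min 37 °C, 30-min RT dye loading. Signal: Fluo-8 intracellular calcium dye fluorescence, real-time kinetic reads. Read-out: % inhibition from peak post-agonist over basal fluorescence ratio. Benchmarks: vehicle wells and EC80 agonist wells. Replicates: n of 1.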
# GPR7 antagonist – blocks human GPR7 receptor signaling; GPR7-expressing cells, fluorescence antagonist assay; hit rate 1.1% among 290,000; inhibition, % at 4.4 µM; in the data active = inhibition above about 16%, passing the limit was not always enough;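 also: cells stimulated with the agonist NPW; 0% = agonist with vehicle and 100% = vehicle without agonist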
# TAAR1 ag confirm – human TAAR1 agonism, confirmed. CHO RD-HGA16 TAAR1, Fluo-8 calcium fluorescence; scaled: DMSO 0%, maximal phenethylamine 100%. AID 651783. activation, % at 3 µM. hit rate 82% among 2,400. shares compounds with TAAR1 ag;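 active = activation above a cutoff set at the run's mean compound activation plus 3 SD, cut at about 39% in these data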
# Ga16 nonsel ag – nonselective agonist in parental cells, TAAR1 agonist counter-screen; CHO-Ga16 parental, Fluo-8 calcium fluorescence; normalized to maximal ATP response, DMSO zero; AID 651787; activation, % at 3 µM; shares compounds with TAAR1 ag; hit rate 50% among 2,400;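 active = activation above the run cutoff, the mean activation over all tested wells plus 3 SD, cut at about 12% in these data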;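 also: 0% = DMSO wells and 100% = maximal ATP response on the peak over basal ratio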
# TAAR1 desensitize – counter-screen for human TAAR1 agonists: agonists that desensitize TAAR1 | CHO RD-HGA16 hTAAR1, Fluo-8 calcium, beta-PEA response inhibition | inhibition, % at 3 µM | hit rate 46% among 2,400 | shares compounds with TAAR1 ag;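 active = inhibition above the run cutoff, the mean inhibition of all test compounds plus 3 SD, cut at about 49% in these data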;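 also: beta-PEA stimulus applied at its EC80; loss of beta-PEA calcium signal after compound pretreatment read as receptor desensitization; 0% = DMSO with beta-PEA at EC80 and 100% = DMSO alone without agonist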
# Ga16 nonsel ant – counter-screen for TAAR1 agonists: nonselective Ga16 antagonists; shares compounds with TAAR1 ag; CHO-Ga16 ATP-induced calcium, Fluo-8 fluorescence; inhibition, % at 3 µM; hit rate 39% among 2,400; AID 651952;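 active = inhibition above the plate's mean compound inhibition plus 3 SD, computed per plate, cut at about 22% in these data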;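 also: 0% = EC80 ATP with DMSO and 100% = DMSO wells without ATP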
# Active calls of the source: *; · = not tested or not shown.
SMILES,DAGLB inh,MPTP inh,TAAR1 ag,TAAR1 antagonist,GPR7 antagonist,TAAR1 ag confirm,Ga16 nonsel ag,TAAR1 desensitize,Ga16 nonsel ant
COc1ccc(C)cc1S(=O)(=O)NCC(c1ccco1)N1CCc2ccccc2C1 (centres undefined),-0.9,-1.3,42.0*,-14.6,·,62.2*,1.5,19.2,10.2
COc1ccccc1CC(=O)NCC1CCCO1 (centres undefined),1.0,-2.6,2.8,-7.9,·,·,·,·,·
O=C(CC1C(=O)NCCN1Cc1ccccn1)NCCc1ccccc1F (centres undefined),0.7,-1.8,77.8*,41.0,-6.5,96.5*,8.4,72.3*,-2.9
COC(=O)c1sccc1-n1cc2c(c1-c1ccccc1)c(=O)n(C)c(=O)n2C,·,-1.7,3.7,-8.2,·,·,·,·,·
CCn1c(C)nc2cc(C(=O)NNC(=S)Nc3ccc(Cl)cc3)ccc21,-2.3,2.5,54.4*,2.4,-4.4,61.4*,3.8,33.2,8.7
Nc1ccccc1SC1CC(=O)N(c2ccc3c(c2)OCCO3)C1=O (centres undefined),2.4,0.6,11.4,5.7,-12.1,·,·,·,·
CC1(C)CC(=O)C(C(=O)/C=C/NCCc2ccccc2)C(=O)C1,-0.6,1.2,86.9*,92.3*,9.2,109.3*,3.0,93.1*,0.2
O=C(Cn1nnc(N2CCCC2)n1)N/N=C/c1ccc(Cl)cc1,1.0,1.4,57.9*,-4.3,-7.0,84.8*,4.7,28.3,1.6
Cc1ccccc1-c1cnc(C(O)c2cccc(C)c2C)[nH]1 (centres undefined),·,-1.3,2.3,-10.8,·,·,·,·,·
O=C(NCCc1ccccc1)c1cccc(NC(=O)C2CC2)c1,-8.2,0.4,0.3,9.6,·,·,·,·,·
CN(CCc1ccccc1)C(C(=O)c1ccc2c(c1)OCO2)c1nnnn1-c1ccccc1NC(=O)OC(C)(C)C (centres undefined),·,1.9,86.0*,78.1*,·,85.0*,0.9,82.1*,7.9
Cn1c(=O)c(N)c2c3c(c(Br)ccc31)C(=O)c1ccccc1-2,-97.8,4.3,84.3*,36.2,-8.3,7.2,21.0*,32.9,35.3*
COc1ccc(C)cc1NC(=O)C1CCN(S(=O)(=O)c2cccc3cccnc23)CC1,0.7,-0.9,8.6,22.0,-7.5,·,·,·,·
O=C(O)CCCN1C(=O)/C(=C/c2ccc(-c3nc4ccccc4s3)o2)SC1=S,3.0,29.9,72.2*,82.0*,19.8,55.0*,38.9*,83.7*,67.5*
COc1ccccc1N1CCN(c2ncnc3n[nH]c(Br)c23)CC1,·,1.2,-0.4,19.1,·,·,·,·,·
Cc1c(C(=O)NCc2ccc([N+](=O)[O-])cc2)sc(=O)n1Cc1ccc2c(c1)OCO2,·,-0.1,104.5*,74.3*,·,106.1*,62.7*,81.1*,48.7*
CC(=O)Nc1ccc(OCCCN2CCC(C(O)(c3ccccc3)c3ccccc3)CC2)cc1,·,-0.2,2.6,-0.3,·,·,·,·,·
O=C(COC(=O)c1ccc(O)cc1)Nc1ccc(OC(F)F)cc1,2.9,-0.1,66.2*,3.4,0.9,49.0*,7.2,29.4,16.4
Cc1cc(=O)nc2c3ccccc3n(CC(=O)NCCC3=CCCCC3)n12,-0.9,0.4,-2.7,2.4,-6.4,·,·,·,·
Cc1cccc[n+]1CC(=O)/C=C1\N(C)c2ccccc2C1(C)C,0.8,0.9,3.0,7.1,-7.0,·,·,·,·
O=C(/C=C(\Nc1cccc(Cl)c1)c1ccccc1)c1ccccc1,·,·,4.0,-19.1,·,·,·,·,·
Cc1cccc(-c2cc3nc(C)cc(N4CC(C)CC(C)C4)n3n2)c1 (centres undefined),-2.4,4.6,69.8*,-15.0,-7.5,81.7*,7.1,30.2,-1.9
CCOC(=O)CNC(=O)N(C)[C@H]1C[C@H]2c3[nH]c4c(-c5ccccc5)cccc4c3CCN2C(=O)[C@H]1[C@H](C)O,·,·,5.8,43.0,·,·,·,·,·
CCOC(=O)C1=C(N)N2C(=O)C(C)SC2=C(C(=O)OCC)C1c1ccccc1 (centres undefined),-0.9,1.3,7.0,3.0,-5.2,·,·,·,·
C=CCNC(=O)Nc1ccc(F)c(Cl)c1,-3.7,7.8,4.5,7.3,-8.0,·,·,·,·
SMILES,DAGLB inh,MPTP inh,TAAR1 ag,TAAR1 antagonist,GPR7 antagonist,TAAR1 ag confirm,Ga16 nonsel ag,TAAR1 desensitize,Ga16 nonsel ant
O=C(CN1CCc2ccccc2C1)c1cccs1,-2.3,-3.0,74.6*,24.9,-12.1,86.1*,3.0,46.5,-1.3
CCC(C)[C@H](NC(=O)C1CC(=O)N(c2ccc3c(c2)OCO3)C1)C(=O)NC1CCCCC1 (some centres undefined),-1.2,-0.5,-0.6,1.9,5.7,·,·,·,·
O=C(OCc1nc2ccccc2s1)c1ccccc1O,-4.5,-0.2,1.3,15.2,-3.9,·,·,·,·
O=C(NNC(=S)NC(=O)c1cccc([N+](=O)[O-])c1)c1ccc(Br)cc1,-1.1,0.9,99.3*,13.6,-4.6,107.2*,81.4*,77.1*,44.2*
CCOc1ccc(NC(=O)Cn2nnc(-c3ccccc3F)n2)cc1,-1.3,1.0,75.0*,32.4,-10.6,29.3,3.5,10.8,12.2
CC(=N\Nc1ccc(Cl)cc1)/C(=N/O)C(=O)Nc1ccccc1,-1.2,2.4,1.5,0.4,-4.0,·,·,·,·
COc1ccc(C)cc1NC(=O)CC1COc2ccccc2O1 (centres undefined),-1.9,2.0,-1.6,5.7,-10.7,·,·,·,·
Cc1cc(NCCc2ccc(Cl)cc2)n2ncnc2n1,-2.8,5.1,7.9,7.9,-5.7,·,·,·,·
O=C1CC(c2ccccc2)CC(O)=C1C=NCCc1ccccc1 (centres undefined),1.2,2.0,66.7*,27.6,-9.9,71.7*,5.7,43.9,15.8
CCOc1ccc(-c2c(C(=O)N/N=C/c3ccc(OC(C)C)cc3)nnn2-c2nonc2N)cc1,-4.1,0.0,116.4*,5.9,-12.1,117.6*,74.8*,46.4,36.8*
O=C1OC(N2CCN(C(=O)c3ccco3)CC2)c2ccccc21 (centres undefined),-0.2,-0.7,51.6*,10.9,-11.9,65.5*,0.4,16.6,8.2
CCCCOCCCNC(=O)C[C@H]1C[C@@]2(C(=O)OC)C(=C[C@H](C(C)C)O[C@@H]2C2CC2)N(Cc2ccccc2)C1=O,·,·,-1.3,-9.2,·,·,·,·,·
O=C(NCCc1ccc(F)cc1)c1coc(=O)c(Br)c1,-2.0,-0.4,68.3*,35.0,-5.1,66.3*,1.0,16.1,8.3
Cc1ccnc(NC(=O)Nc2ccc3c(c2)OCO3)c1,2.3,0.3,46.8*,4.0,-2.1,87.4*,0.3,66.5*,4.4
O=[N+]([O-])c1ccc(C[n+]2cccc3c4ccccc4ccc32)cc1,2.9,-1.2,5.9,6.8,-16.3,·,·,·,·

# Screening results: PubChem BioAssay, several laboratories
